Experimental data published in ChEMBL document CHEMBL1141070, “Synthesis and biological activity of flurbiprofen analogues as selective inhibitors of beta-amyloid(1)(-)(42) secretion” (J Med Chem, 2005).

Key:
[1] = target: T1, Amyloid-beta precursor protein (Homo sapiens, UniProt P05067); conditions: at 100 µM
Target sequence in this assay (P05067 whole entry): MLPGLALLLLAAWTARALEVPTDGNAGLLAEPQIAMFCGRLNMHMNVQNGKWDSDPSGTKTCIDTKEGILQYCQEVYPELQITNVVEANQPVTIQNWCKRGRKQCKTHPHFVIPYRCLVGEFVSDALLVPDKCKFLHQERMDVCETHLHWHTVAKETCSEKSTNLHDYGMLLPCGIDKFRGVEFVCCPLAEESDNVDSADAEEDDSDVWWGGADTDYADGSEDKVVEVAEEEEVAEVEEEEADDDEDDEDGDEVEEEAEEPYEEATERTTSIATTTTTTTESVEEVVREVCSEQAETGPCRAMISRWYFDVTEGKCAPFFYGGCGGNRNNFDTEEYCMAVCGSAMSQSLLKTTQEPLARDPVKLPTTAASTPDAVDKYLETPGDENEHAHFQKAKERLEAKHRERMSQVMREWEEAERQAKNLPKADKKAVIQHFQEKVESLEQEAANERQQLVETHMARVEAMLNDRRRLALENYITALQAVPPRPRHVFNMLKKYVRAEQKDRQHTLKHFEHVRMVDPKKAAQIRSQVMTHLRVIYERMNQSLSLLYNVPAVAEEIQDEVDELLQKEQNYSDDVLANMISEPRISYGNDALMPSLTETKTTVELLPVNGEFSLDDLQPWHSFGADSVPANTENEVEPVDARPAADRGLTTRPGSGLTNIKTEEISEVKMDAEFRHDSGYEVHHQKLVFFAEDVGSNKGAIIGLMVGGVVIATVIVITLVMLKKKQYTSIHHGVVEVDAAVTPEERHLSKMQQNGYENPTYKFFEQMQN

[2] = target: T1, Amyloid-beta precursor protein; experiment: Inhibitory concentration against beta-amyloid-42 (Abeta42) secretion was evaluated in human neuroglioma cells (H4-APP695NL); type: functional, cell-based
In short: (§1)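 H4-APP695NL human neuroglioma cells (APP695 Swedish K595N/M596L) seeded at 2 × 10^5/well and grown 24 h to confluence. Increasing compound concentrations added overnight; DMSO 1% as vehicle. Supernatant Aβ42 or Aβ40 measured by electrochemiluminescence immunoassay: biotinylated 4G8 plus C-terminus-specific rabbit antibodies, captured on streptavidin beads.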
Target sequence in this assay (P05067 18-770 limits assumed): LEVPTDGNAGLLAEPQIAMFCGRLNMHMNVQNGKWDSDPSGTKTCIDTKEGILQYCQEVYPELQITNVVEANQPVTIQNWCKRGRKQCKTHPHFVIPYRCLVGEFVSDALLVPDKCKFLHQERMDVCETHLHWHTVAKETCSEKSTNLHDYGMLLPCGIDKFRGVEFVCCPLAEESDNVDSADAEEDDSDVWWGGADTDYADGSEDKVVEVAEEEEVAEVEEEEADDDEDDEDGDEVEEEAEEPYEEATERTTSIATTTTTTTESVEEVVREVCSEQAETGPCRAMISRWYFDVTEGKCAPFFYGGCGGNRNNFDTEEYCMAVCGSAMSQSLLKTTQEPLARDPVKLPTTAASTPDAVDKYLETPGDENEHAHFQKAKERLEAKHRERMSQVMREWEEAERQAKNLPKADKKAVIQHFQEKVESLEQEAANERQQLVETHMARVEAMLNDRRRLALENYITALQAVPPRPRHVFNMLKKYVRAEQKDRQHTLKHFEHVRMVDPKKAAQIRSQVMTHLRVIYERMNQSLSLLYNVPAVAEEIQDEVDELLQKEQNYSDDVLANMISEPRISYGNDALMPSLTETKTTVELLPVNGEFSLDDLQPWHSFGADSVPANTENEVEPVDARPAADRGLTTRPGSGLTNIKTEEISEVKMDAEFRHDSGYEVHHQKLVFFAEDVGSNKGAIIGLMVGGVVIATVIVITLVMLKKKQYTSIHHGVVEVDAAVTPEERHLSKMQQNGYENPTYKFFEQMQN

[3] = target: T2, Prostaglandin G/H synthase 1 (Rattus norvegicus, UniProt Q63921); experiment: Concentration required to inhibit cyclooxygenase-1 in rat blood
T2 sequence (Q63921 whole entry): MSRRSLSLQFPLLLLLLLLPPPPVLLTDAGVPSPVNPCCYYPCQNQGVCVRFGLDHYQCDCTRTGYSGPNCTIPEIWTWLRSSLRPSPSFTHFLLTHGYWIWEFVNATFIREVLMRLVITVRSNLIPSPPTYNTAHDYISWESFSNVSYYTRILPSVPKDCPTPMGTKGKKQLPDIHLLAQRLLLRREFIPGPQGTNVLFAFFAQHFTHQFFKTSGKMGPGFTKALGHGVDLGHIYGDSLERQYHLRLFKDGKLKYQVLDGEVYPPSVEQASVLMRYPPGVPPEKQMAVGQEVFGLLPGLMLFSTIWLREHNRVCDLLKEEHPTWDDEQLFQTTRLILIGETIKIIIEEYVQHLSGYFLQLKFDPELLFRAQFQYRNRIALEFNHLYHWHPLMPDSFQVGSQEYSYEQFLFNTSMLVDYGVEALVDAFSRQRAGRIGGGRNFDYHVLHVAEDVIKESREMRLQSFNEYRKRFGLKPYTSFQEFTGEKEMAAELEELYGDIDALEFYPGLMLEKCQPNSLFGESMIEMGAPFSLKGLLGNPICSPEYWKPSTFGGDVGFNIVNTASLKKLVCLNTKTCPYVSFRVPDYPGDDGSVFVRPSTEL
In short: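 Fresh rat whole blood was preincubated 1 h at 37 °C with compound (100 μM or a concentration series; DMSO 0.3% final). It was then stimulated 30 min with the Ca²⁺ ionophore A23187. Thromboxane B2 in the plasma was measured by radioimmunoassay.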

[4] = target: CYP2C19 (Homo sapiens, UniProt P33261); experiment: Interaction with human cytochrome P450 isoform 2C19 expressed in baculovirus-insect cells at 100 uM; type: ADME
Sequence of CYP2C19 (P33261 whole entry, canonical isoform): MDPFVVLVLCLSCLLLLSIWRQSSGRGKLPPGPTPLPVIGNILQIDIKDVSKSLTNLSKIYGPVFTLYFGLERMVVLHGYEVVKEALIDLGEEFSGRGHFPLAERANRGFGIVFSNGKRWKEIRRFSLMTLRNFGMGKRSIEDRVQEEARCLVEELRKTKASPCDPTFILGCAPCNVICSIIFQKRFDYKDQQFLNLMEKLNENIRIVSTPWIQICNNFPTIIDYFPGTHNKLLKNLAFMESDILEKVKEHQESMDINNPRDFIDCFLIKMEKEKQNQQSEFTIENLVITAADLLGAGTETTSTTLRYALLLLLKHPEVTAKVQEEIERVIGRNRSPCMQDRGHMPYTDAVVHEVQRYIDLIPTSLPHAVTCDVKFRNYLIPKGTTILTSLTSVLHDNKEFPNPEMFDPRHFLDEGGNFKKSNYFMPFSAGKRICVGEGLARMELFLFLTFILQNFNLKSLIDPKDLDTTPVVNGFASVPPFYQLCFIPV
In short: (§2)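 Microsomes from baculovirus-insect cells expressing human CYP1A2, 2C9, 2C19, 2D6 or 3A4. Compound serially diluted with an NADPH-regenerating mix (16.3 μM NADP+, 0.83 mM glucose-6-phosphate, 0.83 mM MgCl2, 0.4 U/mL G6PDH). Pre-warmed 10 min at 37 °C, then isoform-specific substrate added in 0.35 M potassium phosphate pH 7.4. Fluorometric read-out; IC50 by nonlinear regression.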

[5] = target: T3, Prostaglandin G/H synthase 1 (Rattus norvegicus) (UniProt Q63921); experiment: Percent inhibition against cyclooxygenase-1 at 100 uM in rat blood
T3 sequence (whole entry): T2 sequence (Q63921 whole entry)
In short: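 Fresh rat whole blood preincubated 1 h at 37 °C with compound (100 μM) or DMSO (0.3% final). Stimulated 30 min with A23187 calcium ionophore; plasma thromboxane B2 measured by radioimmunoassay.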

[6] = Intestinal drug absorption was estimated in vitro using human colon adenocarcinoma (Caco-2) cell monolayers; type: ADME
In short: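 Caco-2 monolayers on polycarbonate Transwell inserts, 2 h at 37 °C. Apical and basolateral solutions analysed by LC-MS/MS (SRM). Papp = Cb·Vb/(C0·A·t).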

[7] = In vivo steady state metabolic clearance of the compound; conditions: rat
[8] = target: Cytochrome P450 2C9 (Homo sapiens, UniProt P11712); experiment: Interaction with human cytochrome P450 isoform 2C9 expressed in baculovirus-insect cells; type: ADME
Sequence of Cytochrome P450 2C9 (P11712 whole entry, canonical isoform): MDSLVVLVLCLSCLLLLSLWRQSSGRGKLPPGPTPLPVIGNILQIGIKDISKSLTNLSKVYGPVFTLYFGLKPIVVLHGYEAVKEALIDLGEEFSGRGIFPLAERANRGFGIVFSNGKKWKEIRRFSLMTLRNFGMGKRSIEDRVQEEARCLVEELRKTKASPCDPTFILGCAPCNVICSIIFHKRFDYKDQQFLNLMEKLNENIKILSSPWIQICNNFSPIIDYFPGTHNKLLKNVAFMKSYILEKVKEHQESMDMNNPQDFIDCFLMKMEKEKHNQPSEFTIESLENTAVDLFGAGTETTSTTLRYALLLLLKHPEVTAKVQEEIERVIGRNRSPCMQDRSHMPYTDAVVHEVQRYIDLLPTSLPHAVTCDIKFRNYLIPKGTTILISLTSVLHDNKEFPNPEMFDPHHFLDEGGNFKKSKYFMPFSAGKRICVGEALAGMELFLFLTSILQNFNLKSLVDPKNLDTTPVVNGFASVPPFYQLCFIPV
In short: as §2

[9] = Concentration ratio in cerebrospinal fluid and plasma; conditions: rat
[10] = target: CYP3A4 (Homo sapiens, UniProt P08684); experiment: Interaction with human cytochrome P450 isoform 3A4 expressed in baculovirus-insect cells at 100 uM; type: ADME
Sequence of CYP3A4 (P08684 whole entry, canonical isoform): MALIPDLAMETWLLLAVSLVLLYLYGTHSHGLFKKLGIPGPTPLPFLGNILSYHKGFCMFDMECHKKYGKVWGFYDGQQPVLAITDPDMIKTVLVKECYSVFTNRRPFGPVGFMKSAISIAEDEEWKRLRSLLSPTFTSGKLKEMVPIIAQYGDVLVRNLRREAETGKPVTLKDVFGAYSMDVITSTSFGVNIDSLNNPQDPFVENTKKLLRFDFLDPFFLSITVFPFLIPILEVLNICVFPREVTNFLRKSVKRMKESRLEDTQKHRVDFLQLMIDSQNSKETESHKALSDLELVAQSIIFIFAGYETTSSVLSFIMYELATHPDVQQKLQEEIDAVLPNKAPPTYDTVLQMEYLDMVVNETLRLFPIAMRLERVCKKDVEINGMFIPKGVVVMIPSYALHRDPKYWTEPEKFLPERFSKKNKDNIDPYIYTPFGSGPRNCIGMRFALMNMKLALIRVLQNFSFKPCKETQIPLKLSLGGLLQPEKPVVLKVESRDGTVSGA
In short: as §2

[11] = target: CYP2C9 (Homo sapiens, UniProt P11712); experiment: Interaction with human cytochrome P450 isoform 2C9 expressed in baculovirus-insect cells at 100 uM; type: ADME
Sequence of CYP2C9 (P11712 whole entry, canonical isoform): as the sequence (P11712 whole entry, canonical isoform) above
In short: as §2

[12] = target: Cytochrome P450 2C19 (Homo sapiens, UniProt P33261); experiment: Interaction with human cytochrome P450 isoform 2C19 expressed in baculovirus-insect cells; type: ADME
Sequence of Cytochrome P450 2C19 (P33261 whole entry, canonical isoform): as the sequence (P33261 whole entry, canonical isoform) above
In short: as §2

[13] = target: T1, Amyloid-beta precursor protein; experiment: (§3) Concentration required to inhibit A beta 40 peptide 100 uM
Target sequence in this assay (P05067 whole entry): as the sequence (P05067 whole entry) above

[14] = target: Cytochrome P450 3A4 (Homo sapiens, UniProt P08684); experiment: Interaction with human cytochrome P450 isoform 3A4 expressed in baculovirus-insect cells; type: ADME
Sequence of Cytochrome P450 3A4 (P08684 whole entry, canonical isoform): as the sequence (P08684 whole entry, canonical isoform) above
In short: (§4)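 Supersome microsomes from baculovirus-insect cells expressing human CYP1A2, 2C9, 2C19, 2D6 or 3A4 were used with isoform-specific fluorogenic substrates. Compounds were serially diluted with an NADP⁺/glucose-6-phosphate regenerating system in 0.35 M potassium phosphate, pH 7.4. Plates were prewarmed 10 min at 37 °C, reactions stopped with acetonitrile/Tris, and fluorescence read. IC50 was obtained by nonlinear regression.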

[15] = target: CYP2D6 (Homo sapiens, UniProt P10635); experiment: Interaction with human cytochrome P450 isoform 2D6 expressed in baculovirus-insect cells at 100 uM; type: ADME
Sequence of CYP2D6 (P10635 whole entry, canonical isoform): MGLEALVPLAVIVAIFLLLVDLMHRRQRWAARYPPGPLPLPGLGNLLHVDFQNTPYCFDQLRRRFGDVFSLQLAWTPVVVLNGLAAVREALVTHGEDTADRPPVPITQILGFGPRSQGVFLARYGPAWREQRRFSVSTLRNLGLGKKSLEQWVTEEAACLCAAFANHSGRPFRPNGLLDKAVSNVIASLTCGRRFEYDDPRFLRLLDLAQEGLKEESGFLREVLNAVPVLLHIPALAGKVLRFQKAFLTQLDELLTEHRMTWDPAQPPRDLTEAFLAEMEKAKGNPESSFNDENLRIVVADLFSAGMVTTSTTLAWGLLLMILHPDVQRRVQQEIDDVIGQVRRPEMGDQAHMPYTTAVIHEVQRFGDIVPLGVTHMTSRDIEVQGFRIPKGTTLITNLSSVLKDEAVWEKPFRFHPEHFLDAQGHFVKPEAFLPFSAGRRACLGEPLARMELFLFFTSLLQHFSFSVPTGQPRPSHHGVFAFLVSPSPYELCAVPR
In short: as §2

[16] = target: T4, CYP1A2 (Homo sapiens, UniProt P05177); experiment: Interaction with human cytochrome P450 isoform 1A2 expressed in baculovirus-insect cells at 100 uM; type: ADME
T4 sequence (P05177 whole entry): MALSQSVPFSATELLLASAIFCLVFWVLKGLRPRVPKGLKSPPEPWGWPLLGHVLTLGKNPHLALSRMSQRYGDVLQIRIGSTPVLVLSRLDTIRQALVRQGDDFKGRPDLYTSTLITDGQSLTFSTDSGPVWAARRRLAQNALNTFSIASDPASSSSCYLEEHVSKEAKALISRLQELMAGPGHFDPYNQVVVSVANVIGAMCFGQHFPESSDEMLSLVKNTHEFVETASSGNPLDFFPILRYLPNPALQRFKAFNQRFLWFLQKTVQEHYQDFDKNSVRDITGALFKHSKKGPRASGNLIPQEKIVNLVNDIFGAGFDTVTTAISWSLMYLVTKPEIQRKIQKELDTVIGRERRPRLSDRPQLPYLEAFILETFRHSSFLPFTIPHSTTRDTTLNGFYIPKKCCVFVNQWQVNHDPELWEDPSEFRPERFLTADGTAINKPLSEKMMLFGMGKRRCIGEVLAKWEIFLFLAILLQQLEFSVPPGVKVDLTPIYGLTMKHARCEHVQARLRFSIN
In short: as §2

[17] = target: T1, Amyloid-beta precursor protein; experiment: as §3; remark: listed apart in the source
In short: as §1
Target sequence in this assay (P05067 whole entry): as the sequence (P05067 whole entry) above

[18] = target: Cytochrome P450 2D6 (Homo sapiens, UniProt P10635); experiment: Interaction with human cytochrome P450 isoform 2D6 expressed in baculovirus-insect cells; type: ADME
Sequence of Cytochrome P450 2D6 (P10635 whole entry, canonical isoform): as the sequence (P10635 whole entry, canonical isoform) above
In short: as §4

SMILES: CC(C(=O)O)c1ccc(-c2ccccc2Cl)c(F)c1 (stereo unspecified)
- inhibition [1]: 13%

SMILES: CC(C)(C(=O)O)c1ccc(-c2ccc(C(F)(F)F)cc2)c(F)c1
- IC50 [2]: 70.6 µM
- inhibition [1]: 58%

SMILES: C[C@@H](C(=O)O)c1ccc(-c2ccccc2)c(F)c1 [TARENFLURBIL]
- IC50 [2]: 280 µM
- IC50 [3]: 44 µM

SMILES: CC(C(=O)O)c1ccc(-c2ccc(Cl)cc2)c(F)c1 (stereo unspecified)
- inhibition [1]: 55%

SMILES: CC(C(=O)O)c1ccc(-c2ccc(Cl)c(Cl)c2)c(F)c1 (stereo unspecified)
- IC50 [2]: 75 µM
- inhibition at 100 µM [4]: > 50%
- inhibition [5]: 78%
- Papp [6]: > 5 ×10⁻⁶ cm/s
- inhibition [1]: 87%

SMILES: C[C@H](C(=O)O)c1ccc(-c2ccccc2)c(F)c1 [ESFLURBIPROFEN]
- IC50 [3]: 0.03 µM

SMILES: O=C(O)C1(c2ccc(-c3csc4ccccc34)c(F)c2)CC1
- Clearance [7]: 113.6 mL/h
- IC50 [2]: 96.3 µM
- inhibition [5]: < 1%
- Papp [6]: > 5 ×10⁻⁶ cm/s
- inhibition [1]: 49%
- IC50 [8]: 19 µM
- Ratio [9]: 2.6%

SMILES: CC(C(=O)O)c1ccc(-c2ccc3c(c2)OCO3)c(F)c1 (stereo unspecified)
- IC50 [2]: 210 µM
- inhibition [1]: 42%

SMILES: CC(C(=O)NO)c1ccc(-c2ccc(C(F)(F)F)cc2)c(F)c1 (stereo unspecified)
- inhibition [1]: 31%

SMILES: CC(c1ccc(-c2ccc(C(F)(F)F)cc2)c(F)c1)c1noc(O)n1 (stereo unspecified)
- inhibition at 100 µM [10]: > 50%
- Clearance [7]: 5.3 mL/h
- inhibition at 100 µM [4]: > 50%
- inhibition [1]: 46%
- inhibition at 100 µM [11]: > 50%
- Ratio [9]: 2.1%

SMILES: CC(C(=O)O)c1ccc(-c2ccccc2C(F)(F)F)c(F)c1 (stereo unspecified)
- inhibition [1]: 25%

SMILES: O=C(O)C1(c2ccc(-c3ccc(OC4CCOCC4)cc3)c(F)c2)CC1
- Clearance [7]: 70.5 mL/h
- inhibition [1]: 28%
- Ratio [9]: 1.1%

SMILES: CC(C(=O)O)c1ccc(-c2cccc(Cl)c2)c(F)c1 (stereo unspecified)
- inhibition [1]: 58%

SMILES: O=C(O)C1(c2ccc(-c3ccc(-c4ccc(F)cc4)c(F)c3)c(F)c2)CC1
- Clearance [7]: 8.1 mL/h
- IC50 [2]: 57.9 µM
- inhibition [5]: 18%
- Papp [6]: < 1 ×10⁻⁶ cm/s
- inhibition [1]: 75%
- IC50 [8]: 7 µM
- IC50 [12]: 46 µM
- inhibition [13]: 32%
- Ratio [9]: 1.8%
- IC50 [14]: 38 µM

SMILES: CC(C(=O)O)c1ccc(-c2ccc(C(F)(F)F)cc2)c(Cl)c1 (stereo unspecified)
- inhibition [13]: 40%

SMILES: CC(c1ccc(-c2ccc(C(F)(F)F)cc2)c(F)c1)c1nnn[nH]1 (stereo unspecified)
- inhibition at 100 µM [10]: > 50%
- inhibition at 100 µM [15]: > 50%
- inhibition at 100 µM [16]: > 50%
- IC50 [2]: 114 µM
- inhibition at 100 µM [4]: > 50%
- inhibition [5]: 9%
- inhibition [1]: 43%
- inhibition at 100 µM [11]: > 50%

SMILES: O=C(O)C1(c2ccc(-c3ccccc3)c(F)c2)CC1
- Clearance [7]: 9.8 mL/h
- inhibition [5]: 26%
- Papp [6]: > 5 ×10⁻⁶ cm/s
- inhibition [1]: 40%
- IC50 [8]: 83 µM
- Ratio [9]: 2.3%

SMILES: Cc1ccc(-c2ccc(C(C)C(=O)O)cc2F)cc1 (stereo unspecified)
- inhibition [1]: 44%

SMILES: CC(C(=O)O)c1ccc(-c2ccc(-c3ccc(O)cc3)cc2)c(F)c1 (stereo unspecified)
- Clearance [7]: 85 mL/h
- IC50 [2]: 35 µM
- inhibition [5]: 17%
- Papp [6]: > 5 ×10⁻⁶ cm/s
- inhibition [1]: 75%
- IC50 [8]: 4.7 µM
- IC50 [12]: 58 µM
- Ratio [9]: 1.1%
- IC50 [14]: 74 µM

SMILES: CC1(C)CCC(c2ccc(-c3ccc(C4(C(=O)O)CC4)cc3F)cc2)CC1
- Clearance [7]: 145.8 mL/h
- IC50 [17]: 101 µM
- IC50 [18]: 5.3 µM
- IC50 [2]: 46 µM
- inhibition [5]: 17%
- Papp [6]: < 1 ×10⁻⁶ cm/s
- inhibition [1]: 75%
- IC50 [8]: 17 µM
- IC50 [12]: 13 µM
- Ratio [9]: Below LLOQ
- IC50 [14]: 84 µM

SMILES: CC(C(=O)O)c1ccc(-c2ccc(O)cc2)c(F)c1 (stereo unspecified)
- inhibition [1]: 27%

SMILES: COc1ccc(-c2ccc(C(C)C(=O)O)cc2F)cc1 (stereo unspecified)
- IC50 [2]: 67 µM
- Papp [6]: > 5 ×10⁻⁶ cm/s
- inhibition [1]: 67%
- IC50 [12]: 87 µM

SMILES: CC(C(=O)O)c1ccc(-c2ccsc2)c(F)c1 (stereo unspecified)
- inhibition [1]: 40%

SMILES: CC(C(N)=O)c1ccc(-c2cc(Cl)cc(Cl)c2)c(F)c1 (stereo unspecified)
- Clearance [7]: 193 mL/h
- IC50 [17]: 12 µM
- IC50 [2]: 64 µM
- inhibition [1]: 70%
- Ratio [9]: 19%

SMILES: CC(C(=O)O)c1ccc(-c2ccc(C(F)(F)F)cc2)cc1C(F)(F)F (stereo unspecified)
- inhibition [1]: 57%

SMILES: CC(C(=O)O)c1ccc(-c2ccc(C(F)(F)F)cc2)cc1 (stereo unspecified)
- inhibition [1]: 2%

SMILES: O=C(O)C1(c2ccc(-c3ccc(-c4ccc(O)cc4)cc3)c(F)c2)CC1
- IC50 [17]: 409 µM
- IC50 [18]: 21.5 µM
- IC50 [2]: 31.6 µM
- inhibition [5]: < 1%
- Papp [6]: > 5 ×10⁻⁶ cm/s
- inhibition [1]: 99%
- IC50 [8]: 89 µM
- IC50 [12]: 35 µM

SMILES: CC(C(=O)O)c1ccc(-c2ccncc2)c(F)c1 (stereo unspecified)
- inhibition [1]: 11%
